Molecules are shown by their SMILES. A value given as a limit tells only on which side of the number the result lay.

Broadly, the IC50 is the concentration at which inhibition is half-maximal.

The assay has as its target Replicase polyprotein 1a (Severe acute respiratory syndrome-related coronavirus, UniProt P0C6U8). Description: Inhibition of SARS-CoV 3CL protease. Summed up: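 Purified SARS-CoV 3CL protease (50 nM) with 6 μM fluorogenic substrate peptide in 20 mM Bis–Tris pH 7.0 at 25 °C. Initial velocities were read across inhibitor concentrations and fitted for IC50.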
In the case of `CCCCCCCCC(=O)N[C@@H](CC(C)C)C(=O)NC(Cc1ccccc1)C(=O)C(F)(F)F` (stereo partly drawn), the IC50 was more than 50 µM.

The molecule `CC(C)C[C@H](NC(=O)OC(C)(C)C)C(=O)NC(C)C(=O)C(F)(F)F` (mixture of isomers) came in with an IC50 of 40 µM.

`CCCCCCCCCC(=O)N[C@@H](CC(C)C)C(=O)NC(Cc1ccccc1)C(=O)C(F)(F)F` (mixture of isomers) had a 50% inhibitory concentration (IC50) of 50 µM. The IC50 values of the last two molecules are within 1.5-fold of each other.

In turn, `CC(C)C[C@H](NC(=O)[C@@H](NC(=O)[C@H](C)NC(=O)OCc1ccccc1)C(C)C)C(=O)N[C@@H](Cc1ccccc1)C(=O)C(F)(F)F` (mixture of isomers) gave an IC50 of 10 µM.

As to `C[C@H](NC(=O)[C@@H](N)CCC(=O)O)C(=O)NCC(=O)C(F)(F)F`, the 50% inhibitory concentration (IC50) was determined as 50 µM. Against the preceding molecule, the IC50 is about 5-fold higher.

With `CC(C)C[C@H](NC(=O)OCc1ccccc1)C(=O)NC(Cc1ccccc1)C(=O)C(F)(F)F` (mixture of isomers), it took 15 µM to reach half-maximal inhibition (IC50).

As to `C[C@H](NC(=O)[C@H](CCC(=O)OC(C)(C)C)NC(=O)OC(C)(C)C)C(=O)NCC(=O)C(F)(F)F`, the IC50 was found to be 40 µM.

On to `O=C(N[C@@H](Cc1ccccc1)C(=O)NC(Cc1ccccc1)C(=O)C(F)(F)F)OCc1ccccc1` (mixture of isomers), for which the IC50 came to 20 µM.

The values above are taken from ChEMBL document CHEMBL1144735, “Design, synthesis, and evaluation of trifluoromethyl ketones as inhibitors of SARS-CoV 3CL protease” (Bioorg Med Chem, 2008).
